This is a sample that favours compounds with a hit; in the whole collection about 2.3% have one here.
MEKK2 WT-MEK5: raises or lowers MEK5 binding to wildtype human MEKK2 PB1 domain. 290,000 compounds, 1.1% hits. binding response (% of control), % at 10 µM. AID 1531. bead flow cytometry, Alexa488-MEK5 binding to MEKK2 WT; actives lie on both sides. Q9Y2U5; in the data active means binding response below about 67% or above about 130%
MEKK2 mut-MEK5: signal of MEK5 binding to mutant human MEKK2 PB1 domain; bead flow cytometry, Alexa488-MEK5 binding to MEKK2 mutant; percent response, % at 10 µM; 290,000 compounds, 0.35% hits; AID 1530; in the data active means percent response above about 24%, passing the limit was not always enough
ABCB1 inh: human ABCB1 inhibition, ABCG2 as counter-screen | P08183 | AID 1326 | CCRF-Adr cells, JC-1 efflux, flow cytometry | inhibition, % at 6.6 µM | 190,000 compounds, 0.067% hits; in the data active means inhibition above about 40%;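 further: 0% = vehicle and 100% = reference inhibitor; higher value means more JC-1 retained so stronger ABCB1 efflux block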
Target sequence (P08183 whole entry, looked up): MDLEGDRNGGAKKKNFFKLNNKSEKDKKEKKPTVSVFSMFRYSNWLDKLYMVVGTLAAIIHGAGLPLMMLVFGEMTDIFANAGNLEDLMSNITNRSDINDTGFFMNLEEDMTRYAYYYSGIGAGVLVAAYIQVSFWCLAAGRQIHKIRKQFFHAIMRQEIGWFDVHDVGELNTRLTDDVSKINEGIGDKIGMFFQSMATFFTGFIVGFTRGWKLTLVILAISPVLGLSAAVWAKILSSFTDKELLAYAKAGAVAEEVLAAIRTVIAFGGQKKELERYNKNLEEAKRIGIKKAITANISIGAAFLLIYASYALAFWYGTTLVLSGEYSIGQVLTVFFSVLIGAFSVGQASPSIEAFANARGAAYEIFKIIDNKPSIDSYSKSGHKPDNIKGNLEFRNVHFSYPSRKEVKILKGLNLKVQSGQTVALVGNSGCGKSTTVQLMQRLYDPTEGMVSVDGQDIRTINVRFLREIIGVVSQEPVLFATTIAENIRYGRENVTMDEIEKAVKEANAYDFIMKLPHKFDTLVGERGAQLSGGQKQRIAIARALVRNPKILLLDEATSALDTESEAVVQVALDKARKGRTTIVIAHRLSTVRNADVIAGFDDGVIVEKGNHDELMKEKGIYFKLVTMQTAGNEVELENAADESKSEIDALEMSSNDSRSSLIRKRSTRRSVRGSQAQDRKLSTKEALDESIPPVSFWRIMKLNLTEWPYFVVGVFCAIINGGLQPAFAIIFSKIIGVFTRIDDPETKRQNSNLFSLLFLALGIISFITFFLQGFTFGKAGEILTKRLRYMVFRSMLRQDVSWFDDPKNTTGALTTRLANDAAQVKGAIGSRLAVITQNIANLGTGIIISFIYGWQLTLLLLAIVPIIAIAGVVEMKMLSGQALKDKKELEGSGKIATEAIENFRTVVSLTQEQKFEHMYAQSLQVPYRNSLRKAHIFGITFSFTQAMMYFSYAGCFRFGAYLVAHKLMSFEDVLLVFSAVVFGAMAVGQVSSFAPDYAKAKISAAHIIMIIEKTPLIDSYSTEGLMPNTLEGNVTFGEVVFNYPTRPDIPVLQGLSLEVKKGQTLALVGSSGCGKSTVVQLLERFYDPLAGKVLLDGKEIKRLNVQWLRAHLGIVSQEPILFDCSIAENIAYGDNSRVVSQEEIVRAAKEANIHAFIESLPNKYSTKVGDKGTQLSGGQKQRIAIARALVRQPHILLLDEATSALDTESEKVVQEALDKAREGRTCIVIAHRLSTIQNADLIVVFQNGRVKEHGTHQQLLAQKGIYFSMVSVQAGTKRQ
ABCG2 inh: human ABCG2 inhibition, ABCB1 as counter-screen | Q9UNQ0 | IgMXP3 cells, JC-1 efflux, flow cytometry | inhibition, % at 6.6 µM | 190,000 compounds, 0.1% hits | AID 1325;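 active means inhibition above 80%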;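 further: 0% = DMSO and 100% = nicardipine control wells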
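Test system: ABCG2 IgMXP3 and barcoded ABCB1 CCRF-Adr cell mix; Schedule: cells with compound and JC-1, 10 min at 25 °C, rotating, no wash; Technique: flow cytometry of retained JC-1 fluorescence; Measure: % inhibition of efflux relative to nicardipine and DMSO; Controls: nicardipine high and DMSO low controls.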
MEKK3 PB1 HTS: MEKK3-MEK5 PB1 interaction, increase or decrease; bead-based flow cytometry, Alexa488-MEK5 binding to MEKK3; actives lie on both sides; 0 = blocked by unlabeled MEK5, 100 = vehicle; binding response (% of control), % at 10 µM; 290,000 compounds, 1.4% hits;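 active means binding response more than 3 SD above or below the average of its plate-row segment, actives on both sides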;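 further: Alexa488 bead fluorescence after subtracting the streptavidin-only scavenger bead signal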
MEKK2wt confirm: raises or lowers MEK5 binding to wildtype human MEKK2, retest. shares compounds with MEKK3 PB1 HTS. bead flow cytometry, Alexa488-MEK5 binding to MEKK2 WT; actives lie on both sides. binding response (% of control), % at 10 µM. 5,900 compounds, 2.4% hits. AID 1892; in the data active means binding response below about 16% or above about 210%; inactive means in between
MEKK2mut confirm: signal of MEK5 binding to mutant human MEKK2, retest; percent response, % at 10 µM; bead flow cytometry, Alexa488-MEK5 binding to MEKK2 mutant; 5,900 compounds, 2% hits; shares compounds with MEKK3 PB1 HTS; in the data active means percent response mostly above about 71%, no sharp cut-off; inactive means mostly below about 38%;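 further: higher means compound restores mutant binding toward wildtype level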
MEKK3-MEK5 inh: confirmation of inhibitors of MEK5 binding to human MEKK3; bead flow cytometry, Alexa488-MEK5 binding to MEKK3; hits give low values; binding response (% of control), % at 10 µM; shares compounds with MEKK3 PB1 HTS; AID 1894; 5,900 compounds, 1.8% hits;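 active means binding response below 72% of control, or above a set upper limit, though filed actives all read lower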;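 further: 100% = DMSO only wells and 0% = binding blocked by excess unlabeled MEK5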
An asterisk follows results filed as active; . = no result given; [ ] = dose if it differs, or a comment.

SMILES	MEKK2 WT-MEK5	MEKK2 mut-MEK5	ABCB1 inh	ABCG2 inh	MEKK3 PB1 HTS	MEKK2wt confirm	MEKK2mut confirm	MEKK3-MEK5 inh
Cc1cccc(CNC(=O)C(C)n2nc(C)c3c(C)n(-c4ccccc4)nc3c2=O)c1 (configuration not stated)	99	-1	.	.	99	.	.	.
Cc1cc(C)nc(SCC(=O)c2ccc(F)cc2F)n1	104	9	.	.	102	.	.	.
CCCOc1ccc(C(=O)CCC(=O)OCC(=O)Nc2ccc(OCC)cc2)cc1	108	3	.	.	97	.	.	.
CS(=O)(=O)N(CC(=O)NCCSCc1ccccc1)c1ccccc1Br	99	-1	.	.	105	.	.	.
c1ccc(CSc2nc3ncncc3[nH]2)cc1	102	-2	.	.	99	.	.	.
COc1ccc(NC(=O)C2CCC(CNS(=O)(=O)c3cccs3)CC2)cc1 (configuration not stated)	7.0*[inhibitor]	-45	0	23	5.0*[inhibitor]	101	-3	99
CSCCC(=O)N1CC[C@@H](N2CCN(c3ccccc3F)CC2)[C@H](O)C1	109	11	.	.	110	.	.	.
COC(=O)CCC(=O)OC1(C)C(=O)C2=CN(C(CO)CO)C(c3ccc(OC)cc3)=CC2=C(Br)C1=O (configuration not stated)	91	-2	.	.	82*[inhibitor]	98	-2	93
NCCSc1c(-c2ccccc2)[nH]c2ccccc12	146*	25*	2	1	118	141	35	109
Cc1cccc(N2CCN(C(=O)CCCCCn3c(=S)[nH]c4ccc(N5CCOCC5)cc4c3=O)CC2)c1C	93	-11	.	.	98	.	.	.
Cc1ccc(/C=N/Nc2cn[nH]c(=O)n2)o1	97	-9	1	4	106	.	.	.
Cc1cccn2c(NC(=O)c3cccs3)c(-c3ccccc3)nc12	107	1	1	-3	138*	101	3	104
COc1ccc(OC)c(NC(=O)c2cc3ccccc3cc2OC)c1	106	28*	.	.	103	109	4	104
CCOc1ccc(-n2nc(C(=O)NC3CCCCC3)c3ccccc3c2=O)cc1	93	2	.	.	98	.	.	.
OC(CNCc1ccco1)Cn1c2ccc(Br)cc2c2cc(Br)ccc21 (configuration not stated)	216*	47*	0	0	111	184	41	98
CC(C)=CC(=O)N1CCCc2ccccc21	101	0	1	7	100	.	.	.
CC(=O)c1ccc(S(=O)(=O)N(C)CC(=O)N2CCCCCC2)cc1	103	1	.	.	100	.	.	.
COc1ccc(N2CCN(C(=O)C3CCN(S(=O)(=O)c4cccs4)CC3)CC2)cc1	96	-3	-1	2	100	.	.	.
c1ccc(CN2CCN(CCCNc3ccc4nnc(-c5ccccc5)n4n3)CC2)cc1	132	24*	1	9	114	161	38	111
COC(=O)C1CCN(Cc2ccc(OCCCN3CCN(c4ccc([N+](=O)[O-])cc4)CC3)cc2)CC1	144*	39	1	2	105	108	-1	86
CCOC(=O)N1CCN(c2ncnc3c2[nH]c2ccc(OC)cc23)CC1	105	1	1	4	99	.	.	.
CCn1c(SCC(=O)OC)nc2sc3c(c2c1=O)CCC3	101	2	-1	7	98	.	.	.
CCOC(=O)N1CCN(C(=O)c2oc3ccc(S(=O)(=O)N4CCCCC4)cc3c2C)CC1	91	-1	2	6	94	.	.	.
CCN(CC)CCOC(=O)c1ccc(N/C=C(/C#N)c2nc(-c3cccc(OC)c3)cs2)cc1	93	-14	.	.	31*[inhibitor]	78	-38	26*
N#Cc1ccsc1NC(=O)CN1CCN(c2ccccc2O)CC1	100	2	1	2	64*[inhibitor]	97	-2	101
SMILES	MEKK2 WT-MEK5	MEKK2 mut-MEK5	ABCB1 inh	ABCG2 inh	MEKK3 PB1 HTS	MEKK2wt confirm	MEKK2mut confirm	MEKK3-MEK5 inh
Cc1cc2nc(SCCOC(=O)Nc3ccccc3)nc(C)c2cc1C	107	3	1	7	106	.	.	.
CCOC(=O)CSCC(=O)N1N=C(c2cccs2)CC1c1ccc(F)cc1 (configuration not stated)	109	7	1	7	107	.	.	.
Cc1nn(Cc2ccccc2)c(C)c1NC(=O)CSc1n[nH]c(C)c1[N+](=O)[O-]	100	0	1	16	134*	100	0	100
Cc1ccc(/C=N/NC(=O)c2ccoc2C)o1	110	1	1	12	130*	106	7	108
CC(C)(C)c1ccc(NC(=O)Nc2ccc(F)cc2)cc1	128	2	0	6	130*	109	7	106
COc1cc(/C=N\Nc2nc3ccccc3[nH]2)cc(OC)c1OC	112	4	0	2	106	.	.	.
CCOc1nc2cnccc2n(CC(=O)Nc2ccccc2C(=O)OC)c1=O	104	4	.	.	101	.	.	.
Cc1nc(C)c(CCNC(=O)c2ccc(C(F)(F)F)cc2)s1	106	1	0	0	138*	102	3	105
CCc1nc(SCC(=O)Nc2ccc(Br)cn2)n[nH]1	112	8	.	.	106	.	.	.
CSc1ccc(/C=N/NC(=O)CN2CCN(Cc3ccc(Cl)cc3)CC2)cc1	111	2	1	2	137*	111	9	103
CN1Cc2sc(N)c(C#N)c2CC1(C)C	52*[inhibitor]	-14	0	0	88	94	4	88
CC(=O)c1ccc(C(=O)N2CCCC(CO)(Cc3ccccc3C)C2)s1 (configuration not stated)	99	-2	.	.	100	.	.	.
COc1ccc(S(=O)(=O)NCC2CCCN(Cc3ccc(O)cc3)C2)cc1 (configuration not stated)	104	4	.	.	104	.	.	.
Cn1cc(C(=O)N2CCN(c3cccc(Cl)c3)CC2)c(=O)c2cc(S(=O)(=O)N3CCOCC3)ccc21	102	3	.	.	103	.	.	.
O=C1CN(C(=O)COc2ncnc3ccccc23)c2ccccc2N1	99	15	1	5	101	.	.	.
CCN(CC)c1ccc(CNc2ccc3c(c2)ncn3C(C)(C)C)cc1	135*	16	.	.	110	134	16	105
C#CCOCCOCCOCCNc1nc(N2CCN(C(=O)[C@H](Cc3ccc(O)cc3)n3cc([C@@H](N)CC(C)C)nn3)CC2)nc(N2CCN(C(=O)[C@H](Cc3cc4ccccc4[nH]3)n3cc([C@@H](N)CC(C)C)nn3)CC2)n1	230*	99*	0	1	114	245*	93*	112
O=C(NCCNC(=O)c1ccc(Cl)cc1Cl)c1cnccn1	107	3	.	.	104	.	.	.
CSCCC(NC(=O)c1ccccc1)C(=O)N1CC=C(c2ccccc2)CC1 (configuration not stated)	101	2	.	.	99	.	.	.

Source: PubChem BioAssay
